Experimental findings from ChEMBL document CHEMBL4382210, “Identification of novel benzothiopyranone compounds against Mycobacterium tuberculosis through scaffold morphing from benzothiazinones” (Eur J Med Chem, 2018) are described below.

SMILES strings stand for the structures. In brackets after ≈: the same amount, converted by molar mass. Where only a bound is given, the exact number is not on record here.

As a reminder, the MIC90 is an inhibitory concentration at the 90% level, which refers to growth in some studies and to a panel of isolates in others. A lower MIC90 goes with greater potency.

In test [1] the test system is Mycobacterium tuberculosis. The test can be described thus: Antimicrobial activity against multi drug-resistant Mycobacterium tuberculosis 12611 after 7 days by MABA. The note with it: Mycobacterium tuberculosis, 12611, 168 h. The test is classed as functional. The essentials: (§1)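 Strain H37Rv or clinical isolates grown to late log phase in 7H9-ADC-TG, washed, resuspended in PBS, filtered (8 µm) and frozen. On day 7 Tween 80 and alamar blue added, read 16–24 h later (ex 530/em 590). MIC = lowest concentration giving ≥90% fluorescence reduction versus bacterium-only controls.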
(In general: The colour change of resazurin is a common sign of viable cells or microbes.)

Test [2] concerns Mycobacterium tuberculosis. In words: Antimicrobial activity against multi drug-resistant Mycobacterium tuberculosis 14231 after 7 days by MABA. The test is classed as functional. The following applies: Mycobacterium tuberculosis, 14231, 168 h. The essentials:
as §1

As to `O=c1cc(N2CCN(Cc3ccccc3)CC2)sc2c([N+](=O)[O-])cc(C(F)(F)F)cc12`, the MIC90 in test [1] was found to be 0.011 µg/mL (≈ 0.0245 µM); in test [2], 0.023 µg/mL (≈ 0.0512 µM).

For the compound `O=c1cc(N2CCN(CC3CCCCC3)CC2)sc2c([N+](=O)[O-])cc(C(F)(F)F)cc12`, the MIC90 in test [1] and in test [2] was less than 0.002 µg/mL each time.

As to `NNC(=O)c1ccncc1` [ISONIAZID], the MIC90 in test [1] was 19.5 µg/mL (≈ 142 µM); in test [2] it was more than 40 µg/mL.

With `O=c1nc(N2CCN(CC3CCCCC3)CC2)sc2c([N+](=O)[O-])cc(C(F)(F)F)cc12` [MACOZINONE], the MIC90 in test [1] and in test [2] was less than 0.002 µg/mL throughout.

Turning to `CO[C@H]1/C=C/O[C@@]2(C)Oc3c(C)c(O)c4c(O)c(c(/C=N/N5CCN(C)CC5)c(O)c4c3C2=O)NC(=O)/C(C)=C\C=C\[C@H](C)[C@H](O)[C@@H](C)[C@@H](O)[C@@H](C)[C@H](OC(C)=O)[C@@H]1C` [RIFAMPIN], the MIC90 in test [1] and in test [2] was more than 40 µg/mL each time.
